# Compound activity from PubChem.
# ATG4B inhibitor: ATG4B protease inhibitors, primary screen, biochemical, fluorescence, uHTS. Cysteine protease ATG4B (Homo sapiens), Q9Y4P1. ATG4B cleavage of LC3-PLA2, NBD-HPC fluorescence, 1 h. inhibition, % at 8.33 µM. actives 0.51% (n = 340,000); in the data active means inhibition above about 40%
# ALR inh: inhibitors of human ALR sulfhydryl oxidase, primary screen, biochemical, H2O2 detection, HRP-luminol luminescence, single point; FAD-linked sulfhydryl oxidase ALR (Homo sapiens), P55789; purified ALR, DTT oxidation; inhibition, % (no concentration beside the values); actives 3.8% (n = 290,000); AID 485317, 2010;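 active means mean replicate inhibition above about 79%, with every replicate also reaching it, limit read from the data; inconclusive means only one of the two criteria met; inactive means mean below limit and not every replicate reaching it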
# Target sequence (P55789 whole entry, looked up): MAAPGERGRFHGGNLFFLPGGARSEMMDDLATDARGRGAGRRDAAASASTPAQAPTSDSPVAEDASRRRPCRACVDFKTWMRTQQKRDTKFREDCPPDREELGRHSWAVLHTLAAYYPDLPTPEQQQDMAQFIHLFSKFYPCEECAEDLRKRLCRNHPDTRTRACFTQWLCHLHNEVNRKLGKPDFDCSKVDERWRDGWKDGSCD
# NALP1 yeast inh: NALP1 inflammasome inhibitors in reconstituted yeast, colorimetric, S. cerevisiae, triplicate retest. S. cerevisiae NALP1/ASC/caspase-1 growth, X-gal OD620, 72 h. inhibition, % at 10 µM. actives 0.61% (n = 280,000); in the data active means inhibition mostly above about 24%, no sharp cut-off; inactive means mostly below about 32%
# NLRP3 yeast inh: NALP3 inflammasome inhibitors in reconstituted yeast, primary screen, luminescence, uHTS. actives 0.39% (n = 330,000). Yeast reconstituted NLRP3/ASC/caspase-1, beta-gal luminescence, 24 h. inhibition, % at 10 µM;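 active means inhibition of 50% or more; inactive means inhibition below 50%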
# UCH37 inh: inhibitors of human UCH37 deubiquitinase, primary screen, biochemical, Ub-AMC cleavage, fluorescence; Ubiquitin carboxyl-terminal hydrolase isozyme L5 (Homo sapiens), Q9Y5K5; purified proteasome/UCH37; inhibition, % (test concentration not listed); actives 0.33% (n = 330,000); AID 588478, 2011;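 active means mean inhibition over replicate wells above about 20%, limit read from the data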
# Target sequence (Q9Y5K5 whole entry, looked up): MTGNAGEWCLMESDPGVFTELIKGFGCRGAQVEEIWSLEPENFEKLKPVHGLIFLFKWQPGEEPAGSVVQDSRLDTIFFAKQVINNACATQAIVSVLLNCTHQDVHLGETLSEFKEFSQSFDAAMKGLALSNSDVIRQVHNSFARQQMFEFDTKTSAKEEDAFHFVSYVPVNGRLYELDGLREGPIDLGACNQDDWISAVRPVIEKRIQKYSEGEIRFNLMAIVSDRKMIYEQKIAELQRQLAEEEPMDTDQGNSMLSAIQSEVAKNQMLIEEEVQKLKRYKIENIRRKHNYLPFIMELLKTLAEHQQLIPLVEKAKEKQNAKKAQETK
#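 Test system – human UCH37 enzyme supplied as purified proteasome complex · Incubation – 30 min preincubation with enzyme, 25 min cleavage at room temperature · Detection – AMC fluorescence from Ub-AMC cleavage, excitation 355 nm, emission 460 nm · Benchmarks – no-proteasome wells (full inhibition) and compound-free wells (no inhibition)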
# Calb FLC: C. albicans growth inhibition with fluconazole, primary screen, CaCi-2 strain, Alamar Blue fluorescence. C. albicans CaCi-2 (fluconazole-resistant clinical isolate) + fluconazole, 48 h. growth inhibition, % (no concentration beside the values). actives 0.57% (n = 300,000). AID 1979, 2009;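 active means growth inhibition above about 58% in most replicates, limit read from the data, passing the limit was not always enough; inconclusive means exactly half the replicates above a set limit; inactive means most replicates below a set limit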;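 further: all wells also contain fluconazole at 8 µg/ml as a sub-toxic cotreatment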
# A number is an active result; – = inactive; ? = inconclusive; · = no result shown. This is a sample that favours compounds with a hit; in the whole collection about 4.8% have one here.
SMILES,ATG4B inhibitor,ALR inh,NALP1 yeast inh,NLRP3 yeast inh,UCH37 inh,Calb FLC
Nc1cc(=O)[nH]c(SCC(=O)Nc2ccc(F)c(Cl)c2)n1,–,–,–,–,–,–
O=C(C(=O)c1ccc(O)c(O)c1)c1ccc(O)c(O)c1,–,·,·,·,24,·
Cc1ccc(S(=O)(=O)n2ccc3cccnc32)cc1,–,–,–,–,–,–
O=C(CON=C1CCCc2nonc21)Nc1ccc(Br)cc1,·,·,·,·,–,·
CCOc1ccc(Cc2n[nH]c(=S)n2N)cc1,–,96,–,–,–,–
COc1ccc(-c2nc(CS(=O)CC(=O)NCCCN3CCOCC3)c(C)o2)cc1OC (configuration not stated),–,99,–,–,–,–
Cc1ccc(-n2c(C)cc(/C=N/NC(=O)c3ccc(CN4CCOCC4)cc3)c2C)cc1,–,–,–,–,·,–
CN(Cc1ccon1)C(=O)c1ccc2nc(Cc3cccc(Cl)c3)oc2c1,–,–,–,–,–,–
CCOC(=O)Cn1cc(C=NNC(=O)c2ccc(C#N)cc2F)c2ccccc21,·,·,·,·,–,·
O=C(c1cccs1)N(c1ccc(Cl)cc1)C1C=CS(=O)(=O)C1 (configuration not stated),–,–,–,–,–,–
Cc1oc(-c2ccccc2F)nc1CS(=O)CC(=O)NCc1ccc2c(c1)OCO2 (configuration not stated),–,99,–,–,–,–
CC1(C)Cc2ccccc2C(NN=Cc2ccc([N+](=O)[O-])cc2)=N1,·,·,·,·,–,·
O=C(c1c[nH]c2ccccc12)N1CCN(c2ccccc2)CC1,–,87,–,–,–,–
O=C(COc1ccc(-c2ccccc2)cc1)NN=Cc1cccnc1,·,·,·,·,–,·
CN(C)C=NS(=O)(=O)c1ccc(Cl)c(Cl)c1,·,·,·,·,–,·
COc1ccc(N2CCN(c3ccc(NC(=O)/C=C\C(=O)O)cc3)CC2)cc1,–,83,–,–,–,–
CNC(=O)C1CC(=O)N/C(=N/N=C(C)c2cccs2)S1 (configuration not stated),·,·,·,·,–,·
COc1ccc(NC(=O)ON=Cc2c(C)nn(C(C)(C)C)c2C)cc1,·,·,·,·,–,·
Cc1ccc(Nc2nnc(SCc3cc(=O)n4cc(C)ccc4n3)s2)cc1,–,99,–,–,–,–
Cc1ccc(-c2cc(-c3n[nH]c(=S)o3)c3ccccc3n2)cc1,–,98,–,·,–,–
COc1cc(C=NOCC(=O)Nc2cc(C)on2)ccc1OCc1ccccc1,·,·,·,·,–,·
O=C(O)COc1ccc(Br)cc1C=NNc1ccccn1,·,·,·,·,–,·
COc1cc(NC(=O)CSc2ccc(-c3ccco3)nn2)cc(OC)c1,–,98.2,–,–,–,–
CCOc1ccccc1OCC(=O)Nc1cc(S(=O)(=O)N2CCCCC2)ccc1N1CCN(CC)CC1,–,–,·,–,–,–
O=C(NC1=NCCS1)c1csc2ccccc12,–,98.5,–,–,–,–
SMILES,ATG4B inhibitor,ALR inh,NALP1 yeast inh,NLRP3 yeast inh,UCH37 inh,Calb FLC
CN1CCN(S(=O)(=O)c2ccc(N)cc2)CC1,–,96.1,–,–,–,–
CCCCC(=O)Nc1ccc(NCc2ccc(C)s2)cc1,–,97,–,·,–,–
Cc1ccc(C)c(N2CCN(C(=O)c3ccc(CS(=O)(=O)c4ccccc4C)o3)CC2)c1,–,–,–,–,–,–
CCOc1ccc(C(=O)Nc2cc3c(cc2N2CCCC2)n(CC)c(=O)n3CC)cc1OCC,–,–,–,–,–,–
Cc1nnc(N2CCC(C(=O)NC3CCC(C)CC3)CC2)c2nn(-c3ccc(Cl)cc3)c(C)c12 (configuration not stated),–,–,–,–,–,–
CCC(=O)Nc1ccc(NCc2cccs2)cc1,–,98,–,–,–,–
O=[N+]([O-])c1cc(-c2ncccn2)c([N+](=O)[O-])s1,–,98,–,–,–,–
Fc1ccccc1C=NNc1nn[nH]n1,·,·,·,·,–,·
O=C(OCn1ncc(Cl)c(Cl)c1=O)c1ccccc1Cl,–,–,–,·,–,107.9
Cc1ccc(-c2nc(=S)c3c(n2Cc2ccco2)CC(C)(C)OC3)cc1,–,97,–,–,–,–
Cc1cc(NC(=O)NC(=O)c2cccc(OC(F)(F)C(F)F)c2)n[nH]1,–,–,–,–,–,–
NC(=O)/C=C/C(=O)Nc1ccc(Cl)cc1,–,–,79,–,–,–
CCN(CC)c1ccc(CNc2ccc3c(c2)ncn3C(C)(C)C)cc1,–,99,–,–,–,–
O=c1c(=Cc2cc([N+](=O)[O-])cc([N+](=O)[O-])c2O)sc2nc3ccccc3n12,·,·,·,·,27.0,·
COc1cccc(-c2nc(CS(=O)(=O)CC(=O)NCCc3ccccc3)c(C)o2)c1,–,–,–,–,–,–
O=C(COc1ccc2ccccc2c1)NN=Cc1ccccn1,·,·,·,·,–,·
OC1CCCN(Cc2ccccc2)C1 (configuration not stated),–,–,–,–,–,?
COc1ccc(N2CCN(C(=O)CCCCCn3c(=O)[nH]c4ccsc4c3=O)CC2)cc1,–,–,–,–,–,–
Cc1ccc(NC(=O)CSc2nccn2Cc2ccccc2)cc1C,–,98.3,–,–,–,–
C#CCOCCOCCOCCNc1nc(N2CCN(C(=O)CCCCCCCCCCNC(=O)[C@H](CCCCN)n3cc(C[C@@H](C)CC)nn3)CC2)nc(N2CCN(C(=O)CCCCCCCCCCNC(=O)[C@@H]([C@H](C)O)n3cc(C)nn3)CC2)n1,53,–,·,–,–,·
CCN(CC)c1ccc(NC(=O)Cn2cc3c(n2)CCC(C)C3)c(C)c1 (configuration not stated),–,99,–,–,–,–
CCN(CC)c1ccc(C(=O)c2ccccc2C(=O)O)c(O)c1,–,–,–,–,20,–
CCOc1ccc(CSC(=N)N)cc1Cl,–,99.5,–,–,–,–
CCOc1cccc(C=NNC(=O)C2CCCC2)c1O,·,·,·,·,–,·
COc1ccc(CSCC(=O)NN=Cc2ccc(OCC(=O)N3CCCCC3)cc2)cc1,·,·,·,·,–,·
SMILES,ATG4B inhibitor,ALR inh,NALP1 yeast inh,NLRP3 yeast inh,UCH37 inh,Calb FLC
CNC(=O)c1nnsc1S(=O)c1ccc(Cl)cc1 (configuration not stated),–,·,92.7,–,–,105.1
CC1=CC(=O)C=CC1(C)C(Cl)Cl (configuration not stated),–,–,23,–,–,–
O=C(O)c1coc2ccccc12,–,–,–,–,–,–
COc1cc(/C=C/C(=O)Nc2cccnc2)cc(OC)c1OC,–,–,–,–,–,75.6
Cc1sc2ncnc(N(C)C3CCCCC3)c2c1C,–,–,–,–,–,–
COc1cc(/C(C)=N/NC(=O)CSc2nnc(C)s2)ccc1O,–,95,–,–,·,–
